Source: PubChem BioAssay
Values without a mark were called inactive. Results filed as inconclusive are left out. Active and inactive are the calls of the source.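 The calls were made as follows, unless noted: active = viability increase at or above a cutoff of the median across tested compounds plus 3 SD (cut at about 8.5% in these data, passing the limit was not always enough); inconclusive = some gains above the cutoff, reason not given; inactive = the rest.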

What was measured:
[1] = S. cerevisiae growth inhibition in permissive medium (OD615), pilot counter-assay for S. cerevisiae lifespan shortening project, permissive growth control (AID 705;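 active = growth inhibition above 25% in both replicates, a cutoff set 3 SD above the mean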); details: OD615, 24 h, at 10 µM, active compounds read high
Method in brief: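 System: Engineered DeaD yeast | Buffer or medium: SC raffinose/galactose permissive medium | Incubation: Cells pre-grown 4 h, then 24 h compound exposure, 30 °C humidified | Measured by: Absorbance (optical density) at 615 nm | Read-out: Reduction in yeast growth (OD615)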

[2] = S. cerevisiae growth inhibition in restrictive medium, OD615, pilot screen, restrictive growth control, yeast lifespan reduction project (AID 706;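 active = growth inhibition above a set limit, 3 SD over mean compound inhibition, in both replicates, cut at about 43% in these data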;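 also: modified DeaD lifespan yeast strain shifted to restrictive glucose medium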); details: OD615, 48 h, at 10 µM, active compounds read high
Method in brief: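 Material: modified S. cerevisiae; Medium: glucose-based CSMM-D restrictive medium; Compound dosing: one concentration, 10 µM final, 0.25% DMSO; Incubation: 48 h compound exposure at 30 °C; Measured by: OD615.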

[3] = doxorubicin toxicity protection in MRP-1 cells – H69AR cells, CellTiter-Glo, duplicate, MRP-1 activator project, pilot screen (AID 807); details: H69AR viability with doxorubicin, CellTiter-Glo luminescence; at 10 µM; active compounds read high;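 also: compound pretreatment 18-22 h then 72 h combined with doxorubicin; 0% = doxorubicin alone and 100% = vehicle without doxorubicin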
[4] = viability of HCT116 without oncogenic beta-catenin – human colon tumor cells, pilot screen (AID 823;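 active = cell viability at or below a set limit in both duplicate runs, the limit being the all-compound median minus 4 SD, cut at about 23% in these data, passing the limit was not always enough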;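 also: 0% = wells killed by 20 µM Hyamine and 100% = untreated DMSO cell wells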); details: HCT116 beta-catenin knockout viability, CellTiter-Glo, 60 h; at 10 µM; active compounds read low
[5] = viability of PTEN-null HCT116 cells – cell-based, HCT116 clonal line, CellTiter-Glo, pilot screen (AID 824;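 active = viability at or below 27.92% in each of two runs, the all-compound median minus 4 SD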;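 also: 0% = 20 µM Hyamine control and 100% = vehicle cell control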); details: HCT116 PTEN-deleted viability, 60 h, at 10 µM, active compounds read low
[6] = RAM pathway blockade in budding yeast – dse1pr::URA3 reporter, 5-FOA selection, pilot screen (AID 869;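 active = inhibition over a set limit, the all-compound mean plus 3 SD, in both replicate runs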;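 also: 0% = DMSO wells with no growth and 100% = 10 µM 1-NA-PP1 with full growth; RAM network block rescues cells from 5-FOA so hits raise OD615 growth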); details: S. cerevisiae dse1pr::URA3 5-FOA growth, OD615, 2 d; at 10 µM; active compounds read high; strain carries analog-sensitive mutant Cbk1 kinase
[7] = RAM signaling pathway blockade in yeast – S. cerevisiae, Pdr1DBD-CYC8 efflux-inhibited sensitized strain, primary screen (AID 1298;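 active = RAM network inhibition above 8.4% in each of two replicates, 3 SD over the compound average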;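 also: 0% = DMSO untreated cells without growth and 100% = 10 µM 1-NA-PP1 full growth; higher means more yeast growth rescued from 5-FOA killing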); details: S. cerevisiae cbk1-as DSE1-URA3 strain, 5-FOA growth OD615, 2 d; at 50 µM; active compounds read high

Structure (SMILES) | growth inhibition [1] [%] | growth inhibition [2] | viability increase [3] [%] | viability [4] | viability [5] | inhibition [6] [%] | RAM network inhibition [7] [%]
CCOC(=O)CN1CC23C=CC(O2)C(C(=O)NCc2ccc(C)cc2)C3C1=O (stereo unspecified) | -6.12 | -3.33% | -0.1 | 99.5% | 109% | 1.29 | 1.3
Cc1nnc(SCc2ccc(Cl)cc2Cl)[nH]c1=O | -11.1 | 1.19% | 0.05 | 104% | 99.1% | 0.42 | 4.49
O=C(NCc1cccnc1)c1cnn2ccccc12 | -7.88 | -0.235% | -1.28 | 106% | 90.9% | 1.62 | 0.38
COc1ccc(C(CNC(=O)C2CC(=O)N(Cc3ccc(C)cc3)C2)N(C)C)cc1 (stereo unspecified) | -1.76 | -7.34% | -0.21 | 96% | 95.7% | 1.3 | 1.64
CCOC(=O)C1=C(C)NC(=O)NC1c1ccc(OCC(=O)Nc2ccccc2)c(OC)c1 (stereo unspecified) | -2.03 | -26% | -1.88 | 102% | 95% | 2.01 | 0.32
OCCNc1nc(Nc2ccccc2)nc(Nc2ccccc2)n1 | 14 | 4.96% | -1.23 | 95.8% | 94% | -0.245 | -1.3
O=C(c1cc(-c2cccs2)on1)N1CCCc2ccccc21 | -2.66 | -4.53% | -3.09 | 103% | 103% | 2.58 | -0.52
CCOC(=O)N1CCC(NC(=O)c2cc3c(C)nc4ccccc4c3o2)CC1 | -14.7 | -11.2% | -3.16 | 92.6% | 91.5% | 0.54 | 3.54
CC1=C(C(=O)OCc2ccc3c(c2)OCO3)C(c2ccc(Cl)cc2)NC(=O)N1 (stereo unspecified) | -4.12 | -5.46% | -4.91 | 19.4% (active) | 22.3% (active) | 1.32 | 4.12
COc1ccc(S(=O)(=O)Cc2ccc(C(=O)N3CCN(c4cc(Cl)ccc4C)CC3)o2)cc1 | -4.16 | -10.7% | -2.31 | 76.8% | 67% | 2.08 | 3.33
c1ccc(-c2csc3nnc(SCc4ccc5c(c4)OCO5)n23)cc1 | 22.1 | 64.5% (active) | -2.01 | 93.2% | 82.7% | 0.87 | 3.09
O=C(Nc1c(C(=O)N2CCCC2)cnn1-c1ccccc1)c1cccc(F)c1 | -7.52 | -1.27% | -0.46 | 96.7% | 98.9% | 0.475 | 1.02
Nc1cccc(C(=O)Nc2ccc(N)cc2Cl)c1 | -18.5 | -7.93% | -0.9 | 103% | 106% | 2.42 | 2.91
COC(=O)c1ccc(CSc2nc3c(c(=O)n2-c2ccc(Br)cc2)SCC3)o1 | -15.5 | -19.8% | -3.79 | 80.9% | 76% | 1.67 | 7.53
O=C1CC(c2ccccc2)C(C(=O)O)N1 (stereo unspecified) | -0.84 | -18.1% | 1.77 | 99.2% | 102% | 2.74 | 0.37
CCCCCc1nnc(NC(=O)OCCC)s1 | -1 | 14.7% | -3.57 | 97.8% | 91.2% | 0.63 | -0.93
CCCCCn1c(CCNC(=O)c2cccs2)nc2ccccc21 | -9.44 | -0.75% | -2.25 | 94.2% | 86.4% | 2.39 | 0.13
O=C(CNS(=O)(=O)c1cccc2nsnc12)NCc1ccc(Cl)cc1 | -2.9 | -2.34% | -4.44 | 88% | 91.5% | 0.415 | 4.28
COCCSc1nc2c(c(=O)[nH]c(=O)n2C)n1Cc1cccc(C)c1 | 0.55 | 0.3% | -1.81 | 90.2% | 79.6% | 1.57 | 4.44
CCN1CCN(CC(=O)Nc2ccc3c(c2)OCCO3)C(=O)C1=O | 2.63 | 10.1% | 1.13 | 105% | 103% | 0.675 | 2.49
COc1cccc(C(=O)NCc2cn3ccsc3n2)c1 | -16.9 | 4.09% | -1.05 | 110% | 92.4% | 2.06 | 3.48
COC(=O)c1ccc(C)c(NS(=O)(=O)c2ccc(OC)cc2)c1 | -0.83 | -23.9% | -5.33 | 16.6% (active) | 20.5% (active) | 2.15 | 9.79
CCN(CC)CCNC(=O)c1cc2c(=O)n(C)c3ccccc3c2n1C | -4.52 | -6.67% | -4.8 | 49.8% | 51.4% | 1.88 | 0.31
O=C1c2cccc3cccc(c23)C(=O)N1c1nccs1 | -1.67 | 0% | 0.23 | 104% | 106% | 1.98 | 6.64

Structure (SMILES) | growth inhibition [1] [%] | growth inhibition [2] | viability increase [3] [%] | viability [4] | viability [5] | inhibition [6] [%] | RAM network inhibition [7] [%]
CCOc1ccccc1CNC(=O)c1cc2occc2n1C | 1.53 | 5.16% | 1.21 | 95.2% | 87.4% | 1.74 | 3.98
O=C(C1CCCN(S(=O)(=O)c2cccc3cccnc23)C1)N1CCN(c2ccccc2F)CC1 (stereo unspecified) | -5.55 | 7.3% | -0.18 | 73.2% | 76.5% | -0.265 | 2.98
CCOC(=O)c1[nH]c(C)c(C(=O)NCCN2CCOCC2)c1C | -3.9 | -8.41% | -1.39 | 103% | 97.7% | 0.85 | -0.87
CCOC(=O)CN1CC23C=CC(O2)C(C(=O)NCc2ccccc2OC)C3C1=O (stereo unspecified) | 1.34 | 8.84% | -3.18 | 103% | 102% | 2.3 | 0.15
CCSc1nc2c(c(=O)n1-c1ccc(F)cc1)SCC2 | -7.3 | -6.39% | -2.75 | 89.2% | 94.2% | 1.18 | -0.35
Cc1ccc2c(CC(=O)O)coc2c1 | -5.59 | 27.6% | -0.46 | 89.3% | 97.5% | -0.825 | -1.05
NC(=O)C1(S(=O)(=O)c2ccccc2)CCCCC1 | -0.22 | -4.29% | -1.06 | 97.8% | 96.7% | 1.43 | 4.97
Cc1cc(C)cc(N(CC(=O)N2CCN(Cc3ccccc3)CC2)S(=O)(=O)c2c(C)noc2C)c1 | -13.5 | -29.5% | -4.22 | 101% | 96.9% | 1.84 | 3.45
COc1ccc(-n2c(Cn3c(=O)sc4ccccc43)nnc2SCC(=O)N2CCCCC2)cc1 | 3.02 | 19.9% | -0.89 | 99.6% | 96.5% | 0.19 | 6.13
CCCC1(C(=O)O)NC(c2ccccc2O)C2C(=O)N(Cc3ccccc3)C(=O)C21 (stereo unspecified) | 7.11 | 6.84% | -1.02 | 97.5% | 90.8% | 0.45 | 0.88
O=S(=O)(c1cccs1)n1nnc2ccccc21 | -1.66 | -8.55% | -0.18 | 103% | 105% | 1.33 | 0.48
CC(=O)c1ccc(OCC(O)CN2CCOCC2)cc1 (stereo unspecified) | -11.4 | 10.1% | 0.28 | 103% | 90.7% | 2.42 | 0.84
O=C1CCCCCN1CP(=O)(O)CCc1ccccc1 | -5.01 | -0.455% | -0.2 | 100% | 104% | 1.19 | 0.42
COc1ccc(C2C(C(=O)c3ccco3)=C(O)C(=O)N2CCc2ccccc2)cc1OC (stereo unspecified) | -12.1 | 7.54% | -1.95 | 101% | 92.5% | 5.36 | 4.36
CC(C)N(CCCNC(=O)CC1Oc2ccccc2NC1=O)Cc1ccccc1 (stereo unspecified) | 2.46 | 10.3% | -1.49 | 89.3% | 97.7% | 0.47 | 3.18
Cc1cc(OCc2ccc(F)cc2)nc(-c2ccccc2O)n1 | -0.25 | -3.18% | 2.19 | 76.6% | 70.3% | 1.35 | 2.72
CC1CSc2nnc(CCc3ccccc3)n21 (stereo unspecified) | 2.06 | -7.96% | -2.61 | 107% | 89.2% | 0.37 | -0.11
CCOC(=O)c1cnc2ccc(C(=O)OC)cc2c1NCCN1CCOCC1 | -6.57 | -2.95% | -4.73 | 86.6% | 92.1% | 2.41 | 2.6
CCCC(=O)NCCCc1nc2ccccc2n1CC | -7.75 | 0.985% | 0.81 | 100% | 101% | -0.16 | 0.58
S=c1[nH]nc(-c2ccncc2)n1Cc1ccccc1 | -4.1 | -9.11% | -1.9 | 100% | 93.7% | 0.265 | 1.95
O=C(NCc1ccccn1)c1nnc(Cc2ccc(Cl)cc2)o1 | -1.48 | 2.66% | 1.55 | 108% | 103% | 0.515 | -1.46
COc1ccc(NC(=O)Nc2nnc(N3CCCCC3C)s2)cc1OC (stereo unspecified) | -5.21 | -10.4% | -1.91 | 99.2% | 97.4% | 2.48 | 3.85
COc1ccc(C2CC(=O)C=C(NCC3CCCO3)C2)cc1 (stereo unspecified) | -10.4 | -1.65% | -0.23 | 96.2% | 100% | 1.43 | 1.32
OCC1(C2=NOC(O)(C(F)(F)F)C2)CCCCC1 (stereo unspecified) | -7.57 | -22.3% | 1.19 | 101% | 101% | 2.09 | 3.18
